Calls of active or inactive are those of the source. No cut-off for these calls is given here.

The test system of one test is MCF7 (human). In words: Cytotoxicity against human MCF7 cells after 72 hrs by MTT assay. Particulars: MCF7, 72 h.
Another test concerns HeLa (human). As to the kind of experiment: Cytotoxicity against human HeLa cells after 72 hrs by MTT assay.
For another test, the system named is MCF7. In words: Cytotoxicity against human MCF7 cells at 50 uM after 72 hrs by MTT assay. Format: functional. In outline: (§1)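 The MTT proliferation assay used MCF-7 or HeLa cells at 2000 per well in DMEM with 10% FBS at 37 °C and 5% CO2, with a 3-day exposure to DMSO-dissolved analogues diluted in medium. Compounds were tested up to the top concentration. A490 at that concentration is reported as percent of the absorbance of untreated cells.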
On the technique in general: Tetrazolium assays rely on reduction of a dye to a coloured formazan, in cell work by metabolically active cells.

For a further test, the system named is HeLa. As to the kind of experiment: Cytotoxicity against human HeLa cells at 50 uM after 72 hrs by MTT assay. Format: functional, cell-based. In short, it runs like this: as §1

What is called IC50 is the point on the concentration scale where inhibition reaches its midpoint. Higher therefore signals lower potency. With `COc1cccc2c1C(=O)c1c(O)c3c(c(O)c1C2=O)C[C@@](O)(C(=O)CO)C[C@@H]3O[C@H]1C[C@H](N)[C@H](O)[C@H](C)O1` [DOXORUBICIN], the values for the IC50 in the test on MCF7 (human) and in the test on HeLa (human) were 0.73 µM and 1.03 µM, respectively.

In turn, `C[C@@H]1CC[C@@]2(OC1)O[C@H]1C[C@H]3[C@@H]4CC=C5C[C@@H](O[C@@H]6O[C@H](CO)[C@@H](O[C@@H]7O[C@@H](C)[C@H](O)[C@@H](O)[C@H]7O)[C@H](O)[C@H]6NC(=O)c6ccccc6)CC[C@]5(C)[C@H]4CC[C@]3(C)[C@H]1[C@@H]2C` displayed an Activity in the test with MCF7 of 68%. In the test with HeLa, the outcome was inactive. The IC50 in the test on MCF7 (human) was more than 50 µM.

Consider `C[C@@H]1CC[C@@]2(OC1)O[C@H]1C[C@H]3[C@@H]4CC=C5C[C@@H](O[C@@H]6O[C@H](CO)[C@@H](O)[C@H](O)[C@H]6NC(=O)c6cccc([N+](=O)[O-])c6)CC[C@]5(C)[C@H]4CC[C@]3(C)[C@H]1[C@@H]2C`, for which the IC50 with MCF7 (human) was 13.6 µM; with HeLa (human), 16.1 µM.

Consider `C[C@@H]1CC[C@@]2(OC1)O[C@H]1C[C@H]3[C@@H]4CC=C5C[C@@H](O[C@@H]6O[C@H](CO)[C@@H](O)[C@H](O)[C@H]6NC(=O)CCCCC6CCSS6)CC[C@]5(C)[C@H]4CC[C@]3(C)[C@H]1[C@@H]2C` (stereo partly drawn) [ALPHA LIPOYL], for which the IC50 with MCF7 (human) was 6.9 µM; with HeLa (human), 7.3 µM.

For `C[C@@H]1CC[C@@]2(OC1)O[C@H]1C[C@H]3[C@@H]4CC=C5C[C@@H](O[C@@H]6O[C@H](CO)[C@@H](O)[C@H](O)[C@H]6NC(=O)c6ccccc6)CC[C@]5(C)[C@H]4CC[C@]3(C)[C@H]1[C@@H]2C`, the IC50 in the test with MCF7 (human) was 19.4 µM; with HeLa (human) it was 18 µM.

As to `C[C@@H]1CC[C@@]2(OC1)O[C@H]1C[C@H]3[C@@H]4CC=C5C[C@@H](O[C@@H]6O[C@H](CO)[C@@H](O)[C@H](O)[C@H]6NC(=O)c6cc([N+](=O)[O-])cc([N+](=O)[O-])c6)CC[C@]5(C)[C@H]4CC[C@]3(C)[C@H]1[C@@H]2C`, the IC50 in the test on MCF7 (human) turned out to be 18.7 µM; with HeLa (human), 21 µM.

In the case of `C[C@@H]1CC[C@@]2(OC1)O[C@H]1C[C@H]3[C@@H]4CC=C5C[C@@H](O[C@@H]6O[C@H](CO)[C@@H](O[C@@H]7O[C@@H](C)[C@H](O)[C@@H](O)[C@H]7O)[C@H](O)[C@H]6NC(=O)CCCCC6CCSS6)CC[C@]5(C)[C@H]4CC[C@]3(C)[C@H]1[C@@H]2C` (mixture of isomers), the results for the IC50 in the test on MCF7 (human) and in the test with HeLa (human) were 18.8 µM and 39.9 µM, respectively.

With `C[C@@H]1CC[C@@]2(OC1)O[C@H]1C[C@H]3[C@@H]4CC=C5C[C@@H](O[C@@H]6O[C@H](CO)[C@@H](O[C@@H]7O[C@@H](C)[C@H](O)[C@@H](O)[C@H]7O)[C@H](O)[C@H]6NC(=O)c6cc([N+](=O)[O-])cc([N+](=O)[O-])c6)CC[C@]5(C)[C@H]4CC[C@]3(C)[C@H]1[C@@H]2C`, in the test with HeLa, the result was inactive. In the test with MCF7 (human), this molecule registered an IC50 of 39.5 µM.

Consider `C[C@@H]1CC[C@@]2(OC1)O[C@H]1C[C@H]3[C@@H]4CC=C5C[C@@H](O[C@@H]6O[C@H](CO)[C@@H](O[C@@H]7O[C@@H](C)[C@H](O)[C@@H](O)[C@H]7O)[C@H](O)[C@H]6NC(=O)c6cccc([N+](=O)[O-])c6)CC[C@]5(C)[C@H]4CC[C@]3(C)[C@H]1[C@@H]2C`, for which the IC50 with MCF7 (human) was found to be 22.8 µM; in the test on HeLa (human), 39.4 µM.
